The nature of assay [1]: S. cerevisiae growth inhibition in permissive medium (OD615), pilot counter-assay for S. cerevisiae lifespan shortening project, permissive growth control (AID 705;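 active means growth inhibition above 25% in both replicates, a cutoff set 3 SD above the mean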). To be noted: OD615, 24 h, at 10 µM, active compounds read high. In a few lines:
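Test system: Saccharomyces cerevisiae strain carrying genetically modified DeaD replicative-lifespan system; buffer or medium: SC raffinose/galactose permissive medium; dosing: one dose 10 µM, DMSO 0.25% final; times: 24 h exposure, 30 °C; measured by: OD at 615 nm; read-out basis: growth inhibition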

Assay [2] in a line: S. cerevisiae growth inhibition in restrictive medium, OD615, pilot screen, restrictive growth control, yeast lifespan reduction project (AID 706;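 active means growth inhibition above a set limit, 3 SD over mean compound inhibition, in both replicates, cut at about 43% in these data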;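 further: modified DeaD lifespan yeast strain shifted to restrictive glucose medium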). To be noted: OD615, 48 h, at 10 µM, active compounds read high. In a few lines: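 material = engineered S. cerevisiae DeaD strain | buffer or medium = glucose-based CSMM-D restrictive medium | dosing = one concentration, 10 µM final, 0.25% DMSO | schedule = 4 h pre-growth plus 48 h compound exposure, 30 °C | detection = OD615 absorbance reading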

A short description of assay [3]: doxorubicin toxicity protection in MRP-1 cells – H69AR cells, CellTiter-Glo, duplicate, MRP-1 activator project, pilot screen (AID 807;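 active means viability increase at or above a cutoff of the median across tested compounds plus 3 SD, cut at about 8.5% in these data, passing the limit was not always enough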;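 further: compound pretreatment 18-22 h then 72 h combined with doxorubicin; 0% = doxorubicin alone and 100% = vehicle without doxorubicin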). To be noted: H69AR viability with doxorubicin, CellTiter-Glo luminescence; at 10 µM; active compounds read high.
Assay [4] in a line: viability of HCT116 without oncogenic beta-catenin – human colon tumor cells, pilot screen (AID 823;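 active means cell viability at or below a set limit in both duplicate runs, the limit being the all-compound median minus 4 SD, cut at about 23% in these data, passing the limit was not always enough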;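 further: 0% = wells killed by 20 µM Hyamine and 100% = untreated DMSO cell wells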). To be noted: HCT116 beta-catenin knockout viability, CellTiter-Glo, 60 h; at 10 µM; active compounds read low. For orientation: In ATP-based viability assays light output follows the ATP content of the culture.
Assay [5] in a line: RAM pathway blockade in budding yeast – dse1pr::URA3 reporter, 5-FOA selection, pilot screen (AID 869).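 Further: 0% = DMSO wells with no growth and 100% = 10 µM 1-NA-PP1 with full growth; RAM network block rescues cells from 5-FOA so hits raise OD615 growth.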 To be noted: S. cerevisiae dse1pr::URA3 5-FOA growth, OD615, 2 d; at 10 µM; active compounds read high; strain carries analog-sensitive mutant Cbk1 kinase.
Assay [6] is described as follows: RAM signaling pathway blockade in yeast – S. cerevisiae, Pdr1DBD-CYC8 efflux-inhibited sensitized strain, primary screen (AID 1298;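 active means RAM network inhibition above 8.4% in each of two replicates, 3 SD over the compound average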;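 further: 0% = DMSO untreated cells without growth and 100% = 10 µM 1-NA-PP1 full growth; higher means more yeast growth rescued from 5-FOA killing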). To be noted: S. cerevisiae cbk1-as DSE1-URA3 strain, 5-FOA growth OD615, 2 d; at 50 µM; active compounds read high.

Here are results for 20 molecules from PubChem BioAssay.

The structures appear in SMILES notation. Values without a mark were called inactive. Records with an inconclusive call do not appear. Calls of active or inactive are those of the source.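 How the source made its calls, unless noted: active means inhibition over a set limit, the all-compound mean plus 3 SD, in both replicate runs; inconclusive means over that limit in just one replicate run; inactive means at or under that limit in both runs.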

What is called viability is a read-out of living cells in per cent, often relative to untreated cells. By inhibition is commonly meant the drop in the measured response relative to a control, in per cent.

With `CC(C)CC(NC(=O)C1CCC(C)CC1)C(=O)Nc1ccccn1` (stereo not given), the growth inhibition in assay [1] was -11.7%; in assay [2] it was 2.61%. In assay [3], the viability increase is -1.42%. In addition, the viability in assay [4] was 92.9%. In addition, the inhibition in assay [5] is 0.5%. Besides, in assay [6], the RAM network inhibition is 3.07%.
`CC(C)n1c(CNC(=O)c2ccccc2)nc2ccccc21`: the growth inhibition in assay [1] is -18.1%; in assay [2], 9.14%. In assay [3], the viability increase was -3.11%. Besides, in assay [4], the viability is 100%. In addition, in assay [5], the inhibition was 2.63%. In assay [6], the RAM network inhibition is 1.5%.
Consider `Cc1cc(C)n(-c2nnc(C)n2/N=C/c2ccccc2OCc2ccccc2Cl)n1`, for which the growth inhibition in assay [1] is -4.54%; in assay [2], -6.33%. Moreover, the viability increase in assay [3] is -5.89%. The viability in assay [4] was 22.2% (active). Besides, the inhibition in assay [5] is 1.27%. Moreover, in assay [6], the RAM network inhibition was -2.2%.
`CC1(C)Cc2c(sc3nc(SCC(=O)N4CCOCC4)nc(N)c23)CO1`: the growth inhibition in assay [1] was -2.9%; in assay [2], 18.3%. Also, the viability increase in assay [3] is -3.19%. Further, the viability in assay [4] was 98.9%. Moreover, the inhibition in assay [5] was 1.49%. In assay [6], the RAM network inhibition is 0.62%.
`CC(=O)Nc1ccc(S(=O)(=O)N2CCC(c3nc4ccc(C)cc4[nH]3)CC2)cc1`: the growth inhibition in assay [1] was -24.1%; in assay [2] it was 2.08%. The viability increase in assay [3] is -3.15%. In addition, the viability in assay [4] is 51.2%. For the same molecule, in assay [5], the inhibition was 1.47%. The RAM network inhibition in assay [6] was 9.15%.
As for `O=C(CNC(=O)Cn1ccc2ccccc2c1=O)NCCCN1CCCCCC1`, the growth inhibition in assay [1] was -7.25%; in assay [2], -1.09%. In addition, the viability increase in assay [3] is -2.48%. In addition, in assay [4], the viability was 91.2%. In assay [5], the inhibition was -0.25%. Further, the RAM network inhibition in assay [6] was 4.42%.
For `COC(=O)CCC(=O)Oc1ccc(OC(=O)CCC(=O)OC)cc1`, the growth inhibition was 7.12% in assay [1] and 2.51% in assay [2]. Also, the viability increase in assay [3] was -4.94%. In assay [4], the viability is 72.9%. In assay [5], the inhibition is 1.48%. The RAM network inhibition in assay [6] is 0.94%.
As for `O=C1CC(c2ccccc2)n2nc(N3C(=O)CCC3=O)nc2N1` (stereo not given), the growth inhibition in assay [1] was -8.97%; in assay [2], 1.75%. Further, the viability increase in assay [3] is -0.15%. Besides, the viability in assay [4] is 97.9%. For the same molecule, in assay [5], the inhibition was 1.32%. For the same molecule, in assay [6], the RAM network inhibition was 3.53%.
`CCOC(=O)C1CCN(CCC(=O)Nc2cccc(Cl)c2C)CC1`: the growth inhibition in assay [1] was -11.2%; in assay [2], -0.95%. Besides, the viability increase in assay [3] is -2.59%. In assay [4], the viability is 94.6%. Also, the inhibition in assay [5] is 1.46%. In assay [6], the RAM network inhibition was 2.35%.
As to `Nn1c(SCC(=O)NC2CCCCC2)nnc1-c1ccccc1`, the growth inhibition was -25.7% in assay [1] and 8.66% in assay [2]. Besides, the viability increase in assay [3] is -1.37%. Moreover, the viability in assay [4] was 98.8%. Further, the inhibition in assay [5] is 2.28%. The RAM network inhibition in assay [6] is 4.63%.
Take `CCN(CC)C(=O)c1cn(CC)c(=O)c2cc(OC)c(OC)cc12`: the growth inhibition is -18.9% in assay [1] and 2.04% in assay [2]. Also, the viability increase in assay [3] was -3.37%. Also, the viability in assay [4] is 103%. Further, in assay [5], the inhibition is 0.93%. The RAM network inhibition in assay [6] is 2.76%.
As to `CC1(C)Cc2nc3sc4c(=O)n(CC(=O)NCc5ccco5)cnc4c3cc2CO1`, the growth inhibition in assay [1] was -8.59%; in assay [2], 7.79%. Also, the viability increase in assay [3] was -5.22%. In assay [4], the viability is 40.5%. Moreover, in assay [5], the inhibition is 0.68%. In assay [6], the RAM network inhibition is 4.21%.
Take `COc1ccccc1C(=O)Nc1nnn(C)n1`: the growth inhibition was -26.5% in assay [1] and 6.7% in assay [2]. Further, the viability increase in assay [3] is -0.45%. Besides, the viability in assay [4] was 108%. Also, the inhibition in assay [5] is 0.84%. In addition, in assay [6], the RAM network inhibition was 6.87%.
For the molecule `CC1(C)Cc2c(c(=S)nc(-c3ccccc3)n2CCOCCO)CO1`, the growth inhibition in assay [1] is -16.5%; in assay [2], 19.6%. For the same molecule, the viability increase in assay [3] was -2.12%. In assay [4], the viability was 98.2%. Moreover, the inhibition in assay [5] was 0.775%. Further, the RAM network inhibition in assay [6] is 4.58%.
As for `CN1CCCCc2c1[nH]c1ccccc1c2=O`, the growth inhibition in assay [1] was 8.28%; in assay [2] it was 2.2%. Further, the viability increase in assay [3] is -3.35%. Besides, in assay [4], the viability is 95.8%. Further, the inhibition in assay [5] is 0.42%. Also, in assay [6], the RAM network inhibition is -1.45%.
In the case of `OC(COCc1cccs1)CN1CCN(c2ccccn2)CC1` (stereo not given), the growth inhibition in assay [1] is -19.5%; in assay [2], -7.78%. The viability increase in assay [3] was -1.3%. Also, in assay [4], the viability is 101%. Besides, the inhibition in assay [5] is 2.32%. The RAM network inhibition in assay [6] is 4.89%.
For the molecule `Cc1cc(C)nc(NS(=O)(=O)c2ccc(NC(=O)c3cccs3)cc2)n1`, the growth inhibition in assay [1] is -11.4%; in assay [2], -2.39%. For the same molecule, the viability increase in assay [3] is -2.29%. For the same molecule, the viability in assay [4] was 97.7%. The inhibition in assay [5] is 0.89%. Further, the RAM network inhibition in assay [6] was 0.21%.
For the molecule `N#C/C(=C1\CCCN1)c1ccc2ccccc2n1`, the growth inhibition in assay [1] is 1.03%; in assay [2], 3.25%. In addition, the viability increase in assay [3] is -4.02%. Besides, the viability in assay [4] is 94.2%. Further, the inhibition in assay [5] is 2.02%. For the same molecule, the RAM network inhibition in assay [6] was 3.18%.
On to `CCOc1ccc(NC(=O)C2CC(C)=C(C)CC2C(=O)O)cc1` (stereo not given), for which the growth inhibition in assay [1] was -13.3%; in assay [2], 2.49%. For the same molecule, the viability increase in assay [3] was -1.85%. The viability in assay [4] was 99.1%. The inhibition in assay [5] is 1.79%. The RAM network inhibition in assay [6] is 1.67%.
Turning to `COc1ccc(CNC(=O)c2ccc(NC(=O)C3CCCO3)cc2)cc1` (stereo not given), the growth inhibition in assay [1] is -16.3%; in assay [2] it was -0.99%. Also, the viability increase in assay [3] is 0.75%. In assay [4], the viability was 98.6%. For the same molecule, the inhibition in assay [5] was 2.87%. Moreover, in assay [6], the RAM network inhibition was 8.83%.
